Assay [1] has as its target T1, OSBP-Myc-His (Homo sapiens, UniProt P22059).
T1 sequence (P22059 1-807): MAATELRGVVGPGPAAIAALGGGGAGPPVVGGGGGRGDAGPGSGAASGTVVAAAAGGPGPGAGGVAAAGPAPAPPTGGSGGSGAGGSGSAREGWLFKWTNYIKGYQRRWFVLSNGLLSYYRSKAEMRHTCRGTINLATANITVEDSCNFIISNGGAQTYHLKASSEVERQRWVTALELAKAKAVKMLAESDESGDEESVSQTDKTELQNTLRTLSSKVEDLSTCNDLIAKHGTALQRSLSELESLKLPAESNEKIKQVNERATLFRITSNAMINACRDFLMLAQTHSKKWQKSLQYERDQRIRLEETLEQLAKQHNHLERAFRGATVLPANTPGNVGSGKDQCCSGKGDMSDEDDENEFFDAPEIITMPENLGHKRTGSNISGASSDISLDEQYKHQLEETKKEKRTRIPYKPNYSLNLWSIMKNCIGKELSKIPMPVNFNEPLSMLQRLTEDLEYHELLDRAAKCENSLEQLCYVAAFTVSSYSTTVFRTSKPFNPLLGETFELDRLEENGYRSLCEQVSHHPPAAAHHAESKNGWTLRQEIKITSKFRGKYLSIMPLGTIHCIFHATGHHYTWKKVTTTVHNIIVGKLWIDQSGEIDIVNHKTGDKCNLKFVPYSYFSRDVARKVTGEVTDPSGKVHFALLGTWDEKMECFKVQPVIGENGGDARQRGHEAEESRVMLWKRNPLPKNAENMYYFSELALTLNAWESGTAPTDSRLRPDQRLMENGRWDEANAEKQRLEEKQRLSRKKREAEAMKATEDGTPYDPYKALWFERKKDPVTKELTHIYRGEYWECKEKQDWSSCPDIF
Kind of assay: [3H]25-OHC charcoal-dextran binding assay, wild-type OSBP-Myc-His. As to conditions: read-out: Ki, OSBP-Myc-His; competition with 20 nM [3H]25-OHC; mean ± s.d.

The target of assay [2] is T2, ORP4L-Myc-His (Homo sapiens, UniProt Q969R2).
T2 sequence (Q969R2 1-916): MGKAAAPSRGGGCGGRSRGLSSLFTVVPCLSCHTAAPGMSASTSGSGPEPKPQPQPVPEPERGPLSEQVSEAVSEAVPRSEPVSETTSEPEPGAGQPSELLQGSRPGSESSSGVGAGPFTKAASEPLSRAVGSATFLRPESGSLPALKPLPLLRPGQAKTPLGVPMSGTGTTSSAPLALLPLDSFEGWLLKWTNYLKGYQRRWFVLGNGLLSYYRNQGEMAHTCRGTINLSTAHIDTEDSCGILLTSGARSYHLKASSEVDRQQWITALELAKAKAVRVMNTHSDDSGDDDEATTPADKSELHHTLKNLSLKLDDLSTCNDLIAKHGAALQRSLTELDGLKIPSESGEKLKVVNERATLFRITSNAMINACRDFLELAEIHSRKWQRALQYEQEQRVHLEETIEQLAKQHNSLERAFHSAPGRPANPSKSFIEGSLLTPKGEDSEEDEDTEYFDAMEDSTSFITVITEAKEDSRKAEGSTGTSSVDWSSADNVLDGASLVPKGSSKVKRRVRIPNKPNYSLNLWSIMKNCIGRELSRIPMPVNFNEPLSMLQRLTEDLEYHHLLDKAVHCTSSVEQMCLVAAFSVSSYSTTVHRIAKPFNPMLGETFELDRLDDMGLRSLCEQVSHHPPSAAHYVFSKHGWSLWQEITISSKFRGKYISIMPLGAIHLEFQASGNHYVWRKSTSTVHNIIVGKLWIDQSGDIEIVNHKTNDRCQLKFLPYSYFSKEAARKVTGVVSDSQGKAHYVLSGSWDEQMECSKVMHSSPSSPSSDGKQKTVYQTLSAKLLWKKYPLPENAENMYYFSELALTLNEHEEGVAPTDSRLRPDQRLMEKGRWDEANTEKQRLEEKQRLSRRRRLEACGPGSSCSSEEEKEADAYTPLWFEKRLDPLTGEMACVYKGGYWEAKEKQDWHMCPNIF
The assay is described as follows: [3H]25-OHC charcoal-dextran binding assay, ORP4L-Myc-His.

Assay [3] has as its system HeLa cells overexpressing wild-type OSBP. The assay is described as follows: Overexpression-viability assay, wild-type OSBP-Myc-His. It is filed as cell-based, human. The note with it: 48 h, versus lacZ.
For assay [4], the system named is HeLa cells overexpressing ORP4L. The assay is described as follows: Overexpression-viability assay, ORP4L-Myc-His. It is filed as cell-based, human. The note with it: 48 h, versus lacZ.
Assay [5] has as its target T3, OSBP (Homo sapiens, UniProt P22059).
T3 sequence (P22059 1-807): T1 sequence (P22059 1-807)
The assay is described as follows: OSBP localization by immunofluorescence microscopy, HCT-116. The assay is classed as cell-based. As to conditions: HCT-116 cells, 4 h; 5 μM schweinfurthin A, 10 nM OSW-1, 20 nM cephalostatin 1. Summed up: (§1)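 Cells on coverslips were grown 72 h, then given test compound or vehicle (4 h for HCT-116). They were fixed 10 min in 3.7% formaldehyde/PBS and permeabilised 5 min in 0.5% Triton X-100. Blocking used Image-iT FX, then 1% BSA/PBS. Rabbit anti-OSBP (N-terminus) and mouse anti-p230 were applied overnight at 4 °C, then Alexa Fluor secondaries for 60 min with Hoechst 33258. Imaging was by confocal microscopy.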

Assay [6] concerns the target T3, OSBP. The assay is described as follows: OSBP localization by immunofluorescence microscopy, A549. The assay is classed as cell-based. As to conditions: A549 cells. A digest of the protocol:
as §1

Assay [7] relates to ceramide labeling in HCT-116 cells. Kind of assay: Ceramide labeling, [3H]serine pulse labeling, HCT-116. It is filed as cell-based, human. The note with it: range of concentrations.
Assay [8] deals with CERT. The assay is described as follows: CERT protein amount in treated cells. The assay is classed as cell-based, human. As to conditions: GI90 concentration, HCT-116 or A549 cells.
The subject of assay [9] is human cancer cell lines. As to conditions: cited from earlier work.
Assay [10] concerns HCT-116 p21^−/− cells stably transfected with shOSBP or shNT. Kind of assay: OSBP shRNA knockdown and dose-shift experiment. The assay is classed as cell-based, human. The note with it: 72 h. A digest of the protocol: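 HCT-116 p21−/− cells were stably transfected with OSBP-targeting or nontargeting shRNA in the pSIREN-RetroQ vector. […] Values are mean ± s.d. of 3–4 experiments, compared with shNT cells by two-tailed Student's t-test.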

`COc1ccc(C(=O)O[C@H]2[C@H](O[C@@H]3[C@@H](OC(C)=O)[C@H](O[C@H]4C[C@H]5[C@@H]6CC=C7C[C@@H](O)CC[C@]7(C)[C@H]6CC[C@]5(C)[C@@]4(O)[C@H](C)C(=O)CCC(C)C)OC[C@@H]3O)OC[C@@H](O)[C@@H]2O)cc1` [OSW-1]: the Ki in [1] stood at 26 nM; in assay [2] (read-out: Ki, ORP4L-Myc-His, competition with 20 nM [3H]25-OHC, mean ± s.d.) it was 54 ± 11 nM. The “Desensitization factor by OSBP overexpression (relative GI30)” value in assay [3] is 2–5. In addition, in assay [4], the “Desensitization factor by ORP4L overexpression (relative GI30)” value is on record as 2–5. For the same molecule, the OSBP localization entry in [5] is listed as “localize to a perinuclear position that did not localize with p230”; in assay [6], “dispersal or vesiculation of OSBP”. Moreover, the “Effect on ceramide labeling” value in assay [7] is reported as “no effect”. Moreover, the “Amount of CERT protein” value in [8] is given as “not affected”. The “GI50 (half-maximal inhibitory concentration)” value in [9] was “nanomolar range”.

With `CC(C)=CCC/C(C)=C/Cc1c(O)cc(/C=C/c2cc(O)c3c(c2)C[C@@H]2C(C)(C)[C@H](O)[C@H](O)C[C@@]2(C)O3)cc1O` [schweinfurthin A], in assay [2] (ratio of Ki values ORP4L / OSBP), the “Factor by which affinity for ORP4L is lower than affinity for OSBP” value is ~ 40. Also, the “Sensitization by OSBP shRNA knockdown (GI50 shift shOSBP vs shNT)” value in [10] is reported as “nine”. Also, in assay [3], the “Desensitization factor by OSBP overexpression (relative GI30)” value is reported as 2–5. For the same molecule, the “Desensitization factor by ORP4L overexpression (relative GI30)” value in [4] was 2–5. Further, the OSBP localization entry in assay [5] is recorded as “accumulate at perinuclear positions with a large degree of co-localization with the trans-Golgi marker p230”. In addition, the “GI50 (half-maximal inhibitory concentration)” value in assay [9] is “nanomolar range”.

(Values after PMC3158287 (Nature chemical biology, 2011).)
